Results published in ChEMBL document CHEMBL1240379, “Combined ramR mutation and presence of a Tn1721-associated tet(A) variant in a clinical isolate of Salmonella enterica serovar Hadar resistant to tigecycline” (2010).
≈ marks a conversion by molar mass, not a printed value.

Columns and labels:
Escherichia coli [1] = experiment: Antibacterial activity against Escherichia coli DH10B harboring Tn1721-tet(A) carrying plasmid by Etest method; assay type: functional; conditions: K-12 DH10B
Escherichia coli [2] = experiment: Antibacterial activity against Escherichia coli DH10B by Etest method; assay type: functional; conditions: K-12 DH10B
Escherichia coli [3] = experiment: Antibacterial activity against Escherichia coli DH10B expressing SK2 plasmid by Etest method; assay type: functional; conditions: K-12 DH10B
[4] = Antibacterial activity against Salmonella enterica serovar Hadar VA5649 by Etest method; assay type: functional, Salmonella enterica subsp. enterica serovar Hadar
Escherichia coli [5] = experiment: Antibacterial activity against Escherichia coli DH10B expressing Tn1721-tet(A) carrying plasmid SK2 by Etest method; assay type: functional; conditions: K-12 DH10B
[6] = Antibacterial activity against Salmonella enterica serovar Hadar VA5649 expressing ACYC177 plasmid by Etest method; assay type: functional, Salmonella enterica subsp. enterica serovar Hadar
[7] = Antibacterial activity against Salmonella enterica serovar Hadar VA5649 harboring wild type ramR-2313 gene by Etest method; assay type: functional, Salmonella enterica subsp. enterica serovar Hadar
[8] = Antibacterial activity against Salmonella enterica serovar Hadar VA5649 harboring ramR-5649 mutant gene by Etest method; assay type: functional, Salmonella enterica subsp. enterica serovar Hadar
Salmonella enterica [9] = experiment: Antibacterial activity against wild type Salmonella enterica TY2313 by Etest method; assay type: functional
Escherichia coli [10] = experiment: Antibacterial activity against Escherichia coli DH10B expressing SK2 plasmid by broth microdilution assay; assay type: functional; conditions: K-12 DH10B
In short: (§1)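 MIC by broth microdilution on a commercial ready-made drug panel, using freshly prepared Mueller-Hinton II broth (under 12 h old). MIC categories interpreted against EUCAST clinical breakpoints (susceptible, intermediate or resistant).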

[11] = Antibacterial activity against Salmonella enterica serovar Hadar VA5649 expressing ACYC177 plasmid by both microdilution assay; assay type: functional, Salmonella enterica subsp. enterica serovar Hadar
In short: (§2)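 Tigecycline MIC by broth microdilution using a commercial tigecycline panel with freshly prepared Mueller-Hinton II broth less than 12 h old. Susceptible, intermediate or resistant category assigned by EUCAST clinical breakpoints.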

[12] = Antibacterial activity against Salmonella enterica serovar Hadar VA5649 harboring wild type ramR-2313 gene by both microdilution assay; assay type: functional, Salmonella enterica subsp. enterica serovar Hadar; in short: as §2
[13] = Antibacterial activity against Salmonella enterica serovar Hadar VA5649 harboring ramR-5649 mutant gene by both microdilution assay; assay type: functional, Salmonella enterica subsp. enterica serovar Hadar; in short: as §2
Escherichia coli [14] = experiment: Antibacterial activity against Escherichia coli DH10B expressing Tn1721-tet(A) carrying plasmid SK2 by broth microdilution assay; assay type: functional; conditions: K-12 DH10B; in short: as §2
[15] = Antibacterial activity against Salmonella enterica serovar Hadar VA5649 by both microdilution assay; assay type: functional, Salmonella enterica subsp. enterica serovar Hadar; in short: as §2
Salmonella enterica [16] = experiment: Antibacterial activity against wild type Salmonella enterica TY2313 by broth microdilution assay; assay type: functional; in short: as §1
Escherichia coli [17] = experiment: Antibacterial activity against Escherichia coli DH10B harboring Tn1721-tet(A) carrying plasmid by broth microdilution assay; assay type: functional; conditions: K-12 DH10B; in short: as §2
Escherichia coli [18] = experiment: Antibacterial activity against Escherichia coli DH10B by broth microdilution assay; assay type: functional; conditions: K-12 DH10B; in short: as §1

Q: With `CN(C)c1ccc(O)c2c1C[C@H]1C[C@H]3[C@H](N(C)C)C(O)=C(C(N)=O)C(=O)[C@@]3(O)C(O)=C1C2=O` [MINOCYCLINE] as the compound, how does the MIC (Escherichia coli [1]) read?
A: Its MIC is 8 µg/mL (≈ 17.5 µM).

Q: What about the MIC (Escherichia coli [2]) of the same compound?
A: The MIC was 0.75 µg/mL (≈ 1.64 µM).

Q: What about the MIC (Escherichia coli [3]) of the same compound?
A: Its MIC is 0.75 µg/mL (≈ 1.64 µM).

Q: And the MIC [4]?
A: The MIC was 32 µg/mL (≈ 69.9 µM).

Q: What about the MIC (Escherichia coli [5]) of the same compound?
A: The MIC was 8 µg/mL (≈ 17.5 µM).

Q: What does the source list for `O=C(O)c1cn(C2CC2)c2cc(N3CCNCC3)c(F)cc2c1=O` [CIPROFLOXACIN]?
A: MIC [6]: 1 µg/mL (≈ 3.02 µM); MIC [7]: 0.25 µg/mL (≈ 0.754 µM); MIC [4]: 1 µg/mL (≈ 3.02 µM); MIC [8]: 1 µg/mL (≈ 3.02 µM)

Q: For `O=C(N[C@H](CO)[C@H](O)c1ccc([N+](=O)[O-])cc1)C(Cl)Cl` [CHLORAMPHENICOL], which MIC [6] is on record?
A: Its MIC is 8 µg/mL (≈ 24.8 µM).

Q: What about the MIC [7] of the same compound?
A: Its MIC is 2 µg/mL (≈ 6.19 µM).

Q: And the MIC (Salmonella enterica [9])?
A: The MIC was 2 µg/mL (≈ 6.19 µM).

Q: What about the MIC [4] of the same compound?
A: Its MIC is 8 µg/mL (≈ 24.8 µM).

Q: What about the MIC [8] of the same compound?
A: The MIC was 8 µg/mL (≈ 24.8 µM).

Q: What does the source list for `CN(C)c1cc(NC(=O)CNC(C)(C)C)c(O)c2c1C[C@H]1C[C@H]3[C@H](N(C)C)C(O)=C(C(N)=O)C(=O)[C@@]3(O)C(O)=C1C2=O` [TIGECYCLINE]?
A: MIC (Escherichia coli [10]): 0.065 µg/mL (≈ 0.111 µM); MIC [11]: 16 µg/mL (≈ 27.3 µM); MIC [12]: 2 µg/mL (≈ 3.41 µM); MIC [13]: 16 µg/mL (≈ 27.3 µM); MIC (Escherichia coli [14]): 0.25 µg/mL (≈ 0.427 µM); MIC [15]: 16 µg/mL (≈ 27.3 µM); MIC (Salmonella enterica [16]): 0.25 µg/mL (≈ 0.427 µM); MIC (Escherichia coli [17]): 0.25 µg/mL (≈ 0.427 µM); MIC (Escherichia coli [18]): 0.065 µg/mL (≈ 0.111 µM)
